Screens as filed in PubChem BioAssay.
A selection: hits, their analogues and other compounds. The true share with any hit is near 5.3%.
Mdm2 MdmX PPI: human Mdm2/MdmX binding inhibition; O15151+Q00987; SaOS-2 split-luciferase Mdm2/MdmX complementation, luminescence; inhibition, % at 8 µM; actives 3% (n = 330,000); AID 485346;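 active = inhibition of at least 50% at 8 µM in the primary screen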
Target sequence (O15151 whole entry, looked up): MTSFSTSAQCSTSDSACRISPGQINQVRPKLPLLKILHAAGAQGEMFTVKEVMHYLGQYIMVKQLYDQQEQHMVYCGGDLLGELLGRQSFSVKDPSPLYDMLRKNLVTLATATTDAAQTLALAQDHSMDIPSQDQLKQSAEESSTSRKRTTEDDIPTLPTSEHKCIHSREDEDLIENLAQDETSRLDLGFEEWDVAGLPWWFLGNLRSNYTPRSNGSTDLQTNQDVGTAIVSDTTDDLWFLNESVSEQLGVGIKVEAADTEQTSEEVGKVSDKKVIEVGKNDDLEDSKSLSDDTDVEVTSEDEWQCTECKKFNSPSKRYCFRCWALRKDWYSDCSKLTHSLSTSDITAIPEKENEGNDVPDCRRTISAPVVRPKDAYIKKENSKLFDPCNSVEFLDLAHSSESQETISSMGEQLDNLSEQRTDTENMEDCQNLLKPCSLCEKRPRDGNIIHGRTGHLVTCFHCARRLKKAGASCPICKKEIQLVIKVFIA
Target sequence (Q00987 whole entry, looked up): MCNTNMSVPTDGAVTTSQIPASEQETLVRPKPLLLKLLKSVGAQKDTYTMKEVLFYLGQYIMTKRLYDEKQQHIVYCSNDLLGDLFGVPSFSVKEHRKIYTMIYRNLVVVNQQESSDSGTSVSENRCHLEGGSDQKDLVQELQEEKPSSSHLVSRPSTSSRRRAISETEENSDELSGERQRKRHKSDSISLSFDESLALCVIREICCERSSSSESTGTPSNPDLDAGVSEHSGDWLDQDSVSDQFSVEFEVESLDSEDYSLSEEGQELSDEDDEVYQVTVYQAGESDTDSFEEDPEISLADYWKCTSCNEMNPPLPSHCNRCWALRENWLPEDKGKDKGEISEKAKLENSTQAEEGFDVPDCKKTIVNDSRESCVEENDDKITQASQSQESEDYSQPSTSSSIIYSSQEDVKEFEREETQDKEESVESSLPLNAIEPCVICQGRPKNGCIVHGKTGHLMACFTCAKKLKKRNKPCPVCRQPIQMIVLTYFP
NALP3 yeast inh: blocks the NALP3 inflammasome reconstituted in yeast; Yeast reconstituted NLRP3/ASC/caspase-1, beta-gal luminescence, 24 h; inhibition, % at 10 µM; actives 0.39% (n = 330,000); AID 2825;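 active = inhibition of 50% or more; inactive = inhibition below 50%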;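 also: plate controls were induced DMSO wells for no effect and uninduced yeast grown without galactose for full effect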
CSC inhib: blocks cancer stem cells. cancer stem cell-like cells viability, luminescence. inhibition, % at 7.5 µM. actives 1.1% (n = 300,000). AID 2717; in the data active = inhibition above about 75%; inconclusive = no clear call, values can overlap the other calls; tested in HMLE shEcad cells
T cruzi inh: blocks replication of Trypanosoma cruzi; T. cruzi beta-gal in NIH3T3, luminescence, 90 h; inhibition, % (concentration not given with the values); actives 1.4% (n = 300,000); AID 1885;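 active = mean inhibition across valid replicates above about 55%, limit read from the data; inconclusive = mean below that limit but half or more replicates reach it; inactive = mean below it, under half of replicates reach it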;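 also: signal also drops with host cell toxicity which is not excluded here; 0% = plate median of DMSO wells and 100% = zero luminescence signal; higher percent means less beta-gal luminescence so fewer parasites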
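assay system = mouse NIH/3T3 fibroblasts infected with β-gal-expressing T. cruzi Tulahuen C4 | input = 5,000 NIH/3T3 host cells per well | buffer or medium = DMEM plus 2% FBS | timing = 3 h host attachment, then at least 90 h co-culture | measured by = GalScreen luminescence, 60 min | evaluation = luminescence reflecting intracellular parasite burden, expressed as percent inhibition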
Beta cell apopt: blocks beta cell apoptosis; actives 0.8% (n = 300,000); INS-1E cytokine-induced death, ATP luminescence, 48 h; percent of positive-control rescue, neutral wells zero; AID 435005; protection from apoptosis, % (no concentration beside the values);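 active = Every replicate reaches about 75%, or at least half do and their mean reaches it too, limit read from the data; inconclusive = At least half of replicates reach the limit but their mean does not; inactive = Under half of replicates reach the limit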;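 also: 0% = cytokine-treated negative control wells and 100% = positive control rescue; higher means more ATP so stronger rescue from cytokine killing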
Calb FLC: C. albicans growth modulation with fluconazole. actives 0.57% (n = 300,000). growth inhibition, % (test concentration not listed). C. albicans CaCi-2 (fluconazole-resistant clinical isolate) + fluconazole, Alamar Blue growth, 48 h;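 active = growth inhibition above about 58% in most replicates, limit read from the data, passing the limit was not always enough; inconclusive = exactly half the replicates above a set limit; inactive = most replicates below a set limit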;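 also: all wells also contain fluconazole at 8 µg/ml as a sub-toxic cotreatment; 0% = median of DMSO wells and 100% = median of geldanamycin control wells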
Mdm2-MdmX conf: human Mdm2/MdmX binding inhibition, confirmed; luminescent assay; AID 489028; inhibition, % at 8 µM; actives 55% (n = 10,000); shares compounds with Mdm2 MdmX PPI; in the data active = inhibition above about 40%
FLuc counter: full-length luciferase inhibition in Mdm2/MdmX counter-screen; shares compounds with Mdm2 MdmX PPI; SaOS-2 full-length luciferase counterscreen, luminescence; inhibition, % at 8 µM; actives 77% (n = 6,200);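 active = mean inhibition at 8 µM reaching about 37%, which flags the compound as non-specific, limit read from the data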;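 also: p53-null SaOS-2 cells with luciferase driven by a doxycycline-inducible promoter; compound on cells about two nights before reading with doxycycline added after day one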
* marks the source's active call; other numbers are inactive results; ? = inconclusive; · = not tested or not shown.

SMILES | Mdm2 MdmX PPI | NALP3 yeast inh | CSC inhib | T cruzi inh | Beta cell apopt | Calb FLC | Mdm2-MdmX conf | FLuc counter
Cc1ccccc1NS(=O)(=O)c1cc(C(=O)N2CCCC2)ccc1Cl | 7 | 12 | 1 | -1 | 4 | 13 | · | ·
Cc1cc(C)cc(NS(=O)(=O)c2cccs2)c1 | 12 | 20 | · | 6 | -8 | 3 | · | ·
Cc1ccc(/C=N/NC(=O)CSc2nc3ccccc3c(=O)n2-c2ccccc2)s1 | 27 | 13 | · | 7 | -1 | 12 | · | ·
COC(=O)N1C(=O)[C@@](Cc2ccccc2)(c2ccccc2)N1C(=O)OC | 61* | 2 | 22 | -25 | -1 | -3 | 50* | 57*
COc1cccc(Nc2nc(NCCO)c3ccccc3n2)c1 | 65* | 11 | 16 | 21 | 3 | -5 | 62* | 28
Cc1c(Cl)c(C(=O)Nc2nc3ccccc3n2CCN2CCCCC2)nn1C | -3 | 4 | 8 | -8 | -2 | 0 | · | ·
Cc1nc(SCC(=O)NCC2COc3ccccc3O2)c2c(C)c(C)sc2n1 (centres undefined) | -4 | 13 | · | · | · | · | · | ·
Cc1cc(/C=c2/sc3nc4ccccc4n3c2=O)c(C)n1-c1ccccn1 | 69* | 11 | 26 | 4 | 23 | 5 | 94* | 14
Cc1nc2cc(N3CCCCC3)c(NC(=O)c3ccncc3)cc2c(=O)n1Cc1ccc(Cl)cc1 | 89* | 13 | -4 | 22 | 45 | 1 | -3 | ·
Cc1cccc(C(=O)CC(=O)c2cc(Cl)ccc2O)c1 | 62* | -1 | 32 | 31 | 44 | 98* | 58* | 39*
CC(=O)OCCc1c2ccccc2c(CCCN(C)C)c2ccccc12 | 2 | -5 | -6 | 45 | · | -27 | · | ·
Cc1ccc(C(C)C)cc1OCC(=O)Nc1nnc(C2CC2)s1 | 88* | 16 | · | · | 8 | · | 65* | 33
O=C(Nc1ccc(S(=O)(=O)N2CCCCCC2)cc1)c1[nH]ncc1[N+](=O)[O-] | 52* | 11 | 52 | -9 | -11 | 4 | 36 | ·
Cc1ccc(-n2c(SCC(=O)N/N=C/c3c(C)nn(-c4ccccc4)c3C)nc3ccccc3c2=O)cc1 | 66* | 22 | ? | 36 | 22 | -5 | 47* | 68*
CCCCCCc1ccc(OC(=O)c2ccncc2)cc1 | 11 | 17 | 10 | 9 | 0 | 11 | · | ·
NC(=O)c1ccc(N=Nc2c(-c3ccccc3)[nH]n(-c3ccccc3)c2=O)cc1 | 93* | 16 | -8 | 10 | 0 | -1 | 85* | 108*
COc1ccc(-c2nc(N)ncc2-c2ccccc2)c(O)c1 | 46 | 33 | -6 | 14 | -24 | 15 | · | ·
Cn1c(N2CCN(C(c3ccccc3)c3ccccc3)CC2)nc2c1c(=O)[nH]c(=O)n2C | 60* | 16 | 19 | 2 | 4 | 3 | 58* | 87*
COc1ccc2c(c1)[C@H]1[C@H](CO2)[C@H](c2ccccc2)[C@]2(C)C(=O)Nc3ccc(C)cc3C(=O)N12 | 40 | 8 | · | · | 12 | · | · | ·
CCN1CCN(c2cc(-c3ccccc3)nc3cc(-c4cccc(F)c4)nn23)CC1 | 68* | 45 | ? | 36 | 8 | 36 | 3 | ·
O=C1CC(NC(=O)C(F)(F)F)=NN1c1ccccc1 | -14 | 11 | 3 | -17 | -10 | -11 | · | ·
N/C(=N\OC(=O)c1ccc(Cl)cc1Cl)c1ccc(Cl)cc1 | 53* | 22 | 6 | 8 | -2 | -8 | 50* | 146*
N#CC(C#N)=c1ccc2c(c1)NC1(CCCCC1)N=2 | 71* | 35 | 62 | 11 | 20 | 69 | 50* | 20
COc1cccc(/C=C2/Oc3ccccc3N(CC(=O)NCC3CCCO3)C2=O)c1 (centres undefined) | 23 | 19 | 15 | 7 | 4 | -11 | · | ·
CN(c1cccc(Cl)c1)S(=O)(=O)c1cccc(C(=O)Nc2nc3ccccc3[nH]2)c1 | 81* | 3 | 63 | 31 | 36 | 20 | 36 | 58*
SMILES | Mdm2 MdmX PPI | NALP3 yeast inh | CSC inhib | T cruzi inh | Beta cell apopt | Calb FLC | Mdm2-MdmX conf | FLuc counter
O=C(C[C@H]1C[C@H](C(=O)N2CCCCC2)[C@@]2(CCc3ccccc3)c3[nH]c4ccc(Cl)cc4c3CCN2C1=O)NCCN1CCOCC1 | 83* | · | · | · | · | · | 42* | 42*
Cn1c(-c2ccccc2)cnc1SCC(=O)N1CCCc2ccccc21 | 18 | 9 | 7 | 12 | -4 | 7 | · | ·
Cc1ccc2nc(NC(=O)CN(C)S(=O)(=O)c3cccc4nsnc34)sc2c1 | 55* | -1 | 62 | 4 | 25 | 3 | 69* | 58*
COc1ccc(C2CC(c3ccc(C(F)(F)F)cc3)=NN2c2ccc(S(N)(=O)=O)cc2)cc1 (centres undefined) | 93* | · | · | · | · | · | -7 | ·
CN(c1ccc(F)cc1)S(=O)(=O)c1ccc(Cl)c(C(=O)NC2(C)CCS(=O)(=O)C2)c1 (centres undefined) | 9 | 4 | -8 | · | -2 | · | · | ·
Oc1ccc(Br)cc1C=Nc1ccc(Cl)cc1 | 5 | 11 | 37 | -18 | 0 | -13 | · | ·
CCc1nn(CCCC(=O)N2CCN(c3cccc(C)c3C)CC2)c(=O)c2cc3occc3n12 | 93* | 34 | 74 | 5 | -3 | 6 | 61* | 78*
CCOC(=O)/C=c1\s/c(=C\c2ccc(C(F)(F)F)cc2)c(=O)n1CC(=O)NCc1ccco1 | 76* | -4 | 15 | -20 | 46 | -2 | 31 | ·
COc1ccc(-c2cc(=O)n(-c3nc4ccccc4[nH]3)[nH]2)cc1 | 93* | -4 | 104* | -12 | 35 | 3 | 13 | ·
O=C(Cn1c2ccccc2c(=O)c2ccccc21)N/N=C/c1cc([N+](=O)[O-])ccc1N1CCCCCC1 | 97* | 9 | -3 | -21 | 16 | -3 | 13 | ·
Cc1ccc(S(=O)(=O)N2CCCC2CNC(=O)C(=O)Nc2ccc(F)cc2)cc1 (centres undefined) | 9 | 15 | -8 | -1 | 4 | 30 | · | ·
COc1ccc(C(=O)NC(=S)NNC(=O)c2ccccc2O)cc1 | 32 | 44 | 54 | 5 | 27 | 36 | · | ·
COCC(=O)Nc1ccc(N2CCCC2)c(S(=O)(=O)Nc2ccccc2OC)c1 | -13 | 9 | · | · | · | · | · | ·
Cc1cnc(NC(=O)/C=C/c2ccc(Br)o2)s1 | 75* | 5 | -16 | -5 | 28 | -2 | 0 | ·
C[C@@H]1CC=C[C@H]2[C@H]1C(=O)N(Cc1ccccc1)[C@H]2c1ccc2ccccc2c1Br | 84* | 7 | · | 46 | · | 8 | 27 | ·
FC(F)(F)c1nc(-c2ccncc2)ncc1-c1nnnn1-c1ccccc1 | -3 | 15 | -2 | 0 | 5 | 16 | · | ·
Cc1nn(Cc2c(Cl)cccc2Cl)c(C)c1NC(=O)c1cn(-c2ccccc2)nc1-c1ccccc1 | 98* | -6 | 165* | 42 | 106* | 2 | 99* | 37*
